FLuc inh counter: firefly luciferase enzyme inhibitors, primary screen, artefact control for luciferase-based inhibitor screens, biochemical, luminescence, ATPLite | Luciferin 4-monooxygenase (Photinus pyralis), P08659 | 10 min | inhibition, % at 10 µM | hit rate 1.5% among 200,000 | AID 1006, 2008;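 active = inhibition above about 50% when tested at 10 µM, limit read from the data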
APP 5'UTR act: activators of APP 5'UTR luciferase reporter, primary screen, SH-SY5Y cells; SH-SY5Y APP 5'UTR luciferase reporter, luminescence; zero percent = DMSO vehicle wells; activation, % at 2 µM; hit rate 1% among 190,000;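 active = activation above a set limit, based on mean plus 3 SD of controls, cut at about 140% in these data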
FLuc stim CS: FLuc activators, initial screening, artefact control for FLuc-dependent activation tests, biochemical, ATPlite luminescence. Luciferin 4-monooxygenase (Photinus pyralis), P08659. ATPlite luciferase biochemical, 10 min; 0 = ATP-free wells, 1 = DMSO control. activation factor at 10 µM. 200,000 tested, under 10 active. AID 1027, 2008;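 active = luciferase activation factor, scaled between plate controls, of at least 2 with compound at 10 µM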
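System: luciferase plus luciferin reagent, cell-free; medium: PBS as buffer for the ATP substrate; dosing: test compounds dosed from 2 mM stocks in 100% DMSO; timing: 10 min post-reagent at room temperature; measured by: luminescence measurement of luciferase light output; evaluation: luciferase activation, seen as luminescence increase over controls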
NF-kB neuron act: activators of NF-kB expression in neurons, primary screen, cell-based, HTS; human neuronal cells, NF-kB reporter expression; active compounds read high; fold change at 12.5 µM; hit rate 1.6% among 190,000; in the data active = fold change above about 3.3
STAT1 act: STAT1 signaling activators, primary screen, cell-based, HTS, luciferase reporter; activation (% of control), % at 5.5 µM; NIH 3T3 STAT1-luciferase reporter, IFN-gamma, luminescence; 100% = IFN-gamma alone, no compound; hit rate 2.6% among 200,000;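 active = activation above the screen-wide mean activation plus 3 SD, cut at about 130% in these data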;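 note: raw ratio to IFN-gamma control signal so 100% means no change and 0% no light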
Pf gametocyte: late stage P. falciparum gametocyte viability inhibitors, primary screen, ATP luminescence, HTS | P. falciparum stage V gametocytes, 24 h | inhibition, % at 10.9 µM | hit rate 0.065% among 150,000;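 active = inhibition above the mean plus 3 SD of compounds within the control limits, set per campaign, cut at about 38% in these data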;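 note: 0% = DMSO wells and 100% = medium only without gametocytes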
Numbers without * were called inactive; nt = no result given. Compounds with a hit are over-represented: about 3.5% of the library has one in this group of screens.

SMILES | FLuc inh counter | APP 5'UTR act | FLuc stim CS | NF-kB neuron act | STAT1 act | Pf gametocyte
O=C(Cn1cnc2ccccc2c1=O)NCCC(=O)Nc1ccc2c(c1)OCCO2 | -3 | 1 | 1 | 0.8 | 102 | nt
Cc1ccc(NC(=O)c2c(Cl)nc3ccccn23)cc1 | 21 | 103 | 0.8 | 1.2 | 139* | 3
COC(=O)CCC(=O)Nc1ccc(N=Nc2ccccc2)cc1 | 2 | 54 | 1 | 2.6 | 133* | 6
O=C(Nc1cccc(S(=O)(=O)NC2=NCCC2)c1)C1CCC1 | 2 | 6 | 1 | 1.3 | 98 | 8
CCOc1ccc(C2NC(=O)CCC2[N+](=O)[O-])cc1 (stereo unspecified) | nt | nt | nt | nt | nt | -4
Cn1c(C(=O)NCc2ccccn2)cc2c(=O)n3ccccc3nc21 | 51* | 17 | 0.5 | 1.9 | 133* | nt
CCc1ccc(C(=O)COC(=O)[C@@H](NC(N)=O)[C@@H](C)CC)cc1 | 89* | 50 | 0.1 | 1.4 | 106 | -2
CC(=O)c1ccc(OCCOc2ccc(Cl)c3cccnc23)cc1 | -4 | 1 | 1 | 0.45 | 85 | nt
Cc1ccc(-n2ncc3c(SCc4ccccc4)ncnc32)cc1 | 2 | 112 | 1 | 3.1 | 112 | -13
COc1ccc(-c2cc3nc4n(c(=O)c3s2)CCC4)cc1 | 84* | 160* | 0.2 | 1.1 | 40 | nt
O=c1[nH]c(N/N=C\c2ccc(F)cc2)nc2ccccc12 | 64* | 189* | 0.4 | 4.1* | 150* | -4
CC1(c2ccccc2)NC(=O)N(CC(=O)Nc2ccc([N+](=O)[O-])cc2)C1=O (stereo unspecified) | -3 | -15 | 1 | 1.1 | 87 | -9
NNc1nc(-c2ccccc2Cl)nc2sc3c(c12)CCCC3 | 82* | 50 | 0.2 | 3.3* | 122 | -19
Oc1ccc(CN2CCc3ccccc3C2)c2cccnc12 | -7 | -87 | 1.1 | 5.2* | 93 | -18
CC/C(=N\NC(=O)c1c[nH]c2ccccc12)c1cccs1 | 32 | 96 | 0.7 | 2.1 | 136* | 24
C=C1CCN([C@@H](CC(C)C)C(=O)Nc2nc3ccc(Cl)cc3s2)S(=O)(=O)c2ccccc21 | nt | nt | nt | nt | nt | 26
C(=N\Nc1nc2ccccc2[nH]1)/c1ccncc1 | 27 | 10 | 0.7 | 1.1 | 128 | -18
CCC(C)(C)c1ccc2c(c1)C(=O)c1ccccc1C2=O | 48 | 182* | 0.5 | 1.6 | 126 | -15
O=C(Cn1c(=O)oc2ccccc21)Nc1ccc(Cl)cc1 | nt | nt | nt | nt | nt | -14
O=C(NCc1ccco1)c1ccc2c(c1)C(=O)N(Cc1ccccc1)C2=O | 1 | 13 | 1 | 1.3 | 94 | nt
CCOC(=O)CNS(=O)(=O)c1ccc(C)cc1 | -4 | 2 | 1 | 1.8 | 102 | -3
c1csc(-c2csc(-c3cccs3)n2)c1 | 5 | 53 | 0.9 | 2 | 128 | nt
Cc1ccc(NC(=O)CSc2nnc(-c3ccncc3)o2)cc1 | -2 | 9 | 1 | 1.1 | 104 | -16
CCn1nnnc1SCC(=O)Nc1ccc2c(c1)OCO2 | -4 | 10 | 1 | 1.4 | 105 | nt
CCOc1ccc(-c2nc(-c3ccccc3C)no2)cc1 | 54* | 78 | 0.5 | nt | 122 | nt
SMILES | FLuc inh counter | APP 5'UTR act | FLuc stim CS | NF-kB neuron act | STAT1 act | Pf gametocyte
CCCc1nn(C)c(C(=O)Nc2ccc(C)c(C)c2)c1Cl | -2 | 38 | 1 | 1.3 | 130* | -8
CCOC(=O)N1CCC(NC(=O)c2ccc3c(c2)sc2nc(-c4ccc(OC)cc4)cn23)CC1 | 0 | 1 | 1 | 1.2 | 109 | nt
CCn1c(O)c(C=Nc2ccccc2)sc1=O | -4 | 20 | 1 | 1.6 | 130* | 14
Cc1cccc(N2CCN(C(=O)CCCOc3ccccc3)CC2)c1C | -6 | 101 | 1.1 | 2 | 132* | nt
O=C(CSc1ccccc1)N1CCN(c2ccccc2)CC1 | 0 | 31 | 1 | 1.2 | 109 | 2
CC(=O)c1cnc(Nc2cccc(C)c2)s1 | 6 | 58 | 0.9 | 2.4 | 134* | 16

Source: PubChem (several laboratories)
